Test results: ChEMBL document CHEMBL1147480, “Synthesis, absolute stereochemistry and molecular design of the new antifungal and antibacterial antibiotic produced by Streptomyces sp.201” (2004)
≈ marks a conversion by molar mass, not a printed value.

Assays:
Type in all cases: functional
Proteus vulgaris = assay: Minimum inhibitory concentration required for antibacterial activity against Proteus vulgaris
How it was run: (§1)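 Broth tube dilution in nutrient broth (5 mL final volume). The compound was diluted in phosphate buffer pH 7.4 and culture broth to final concentrations of 1–600 µg/mL. Inoculum was adjusted to 3×10^5 CFU/mL in Ringer's solution, then incubated at 35 °C for 24 h. Tubes without visible growth were subcultured (10 µL) onto agar plates at 35 °C and checked microscopically for growth.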

[1] = tested on: Mycobacterium tuberculosis; assay: Minimum inhibitory concentration required for antibacterial activity against Mycobacterium tuberculosis
How it was run: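 Tube dilution in M-33 broth (yeast extract, tryptone, glucose, pH 7.0; 5 mL final volume). Test agent was diluted in phosphate buffer pH 7.4 and broth to a final 1–600 µg/mL. Inoculum was 3×10^5 CFU/mL prepared in Ringer's solution, incubated at 35 °C for 120 h. Clear tubes were subcultured (10 µL) on agar at 35 °C and examined under a microscope for growth.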

Bacillus subtilis = assay: Minimum inhibitory concentration required for antibacterial activity against Bacillus subtilis; how it was run: as §1
Thanatephorus cucumeris = assay: Minimum fungicidal concentration required against Rhizoctonia solani
How it was run: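 Tube assay in molten M2 agar (g/L: yeast extract 5.00, NaCl 10.00, KH2PO4 0.10, MgSO4·7H2O 0.05, dextrose 10.00, agar 15.0, pH 7.1). Stock in sulfoxide solvent, diluted in phosphate buffer pH 7.4 and culture broth; final 1–600 µg/mL. Spore suspension in Ringer's solution, 3×10^5 CFU/mL; 35 °C, 48 h. MFC = lowest concentration killing 95% of inoculum.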

Escherichia coli = assay: Minimum inhibitory concentration required for antibacterial activity against Escherichia coli
How it was run: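 Broth tube dilution in nutrient broth; stock in sulfoxide solvent, diluted in phosphate buffer pH 7.4 and culture broth to final 1–600 µg/mL. Inoculum in Ringer's solution, 3×10^5 CFU/mL; 35 °C for 24 h. Tubes without visible growth subcultured (10 µL) onto agar plates at 35 °C, growth checked by microscope.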

Compound	MIC (Proteus vulgaris) [µg/mL]	MIC [1] [µg/mL]	MIC (Bacillus subtilis) [µg/mL]	MFC (Thanatephorus cucumeris) [µg/mL]	MIC (Escherichia coli) [µg/mL]
CCCCC[C@H](C)COC(=O)c1ccncc1 [(S)-2-METHYLHEPTYL ISONICOTINATE]	14 (≈ 59.5 µM)	14 (≈ 59.5 µM)	20 (≈ 85 µM)	32 (≈ 136 µM)	40 (≈ 170 µM)
CCCCC[C@@H](C)COC(=O)c1ccncc1 [ISONICOTINIC ACID 2-METHYL-HEPTYL ESTER]	6 (≈ 25.5 µM)	10 (≈ 42.5 µM)	16 (≈ 68 µM)	24 (≈ 102 µM)	30 (≈ 127 µM)
CCCCOC(=O)c1ccncc1 [ISONICOTINIC ACID BUTYL ESTER]	500 (≈ 2790 µM)	280 (≈ 1560 µM)	600 (≈ 3350 µM)	600 (≈ 3350 µM)	500 (≈ 2790 µM)
CCCCCCCOC(=O)c1ccncc1 [ISONICOTINIC ACID HEPTYL ESTER]	16 (≈ 72.3 µM)	16 (≈ 72.3 µM)	24 (≈ 108 µM)	15 (≈ 67.8 µM)	16 (≈ 72.3 µM)
CCCCCCOC(=O)c1ccncc1 [ISONICOTINIC ACID HEXYL ESTER]	36 (≈ 174 µM)	24 (≈ 116 µM)	50 (≈ 241 µM)	44 (≈ 212 µM)	35 (≈ 169 µM)
CCCCCCCCCCCCCCCCCCOC(=O)c1ccncc1 [ISONICOTINIC ACID OCTADECYL ESTER]	500 (≈ 1330 µM)	320 (≈ 852 µM)	600 (≈ 1600 µM)	600 (≈ 1600 µM)	56 (≈ 149 µM)
CCCCCCCCOC(=O)c1ccncc1 [ISONICOTINIC ACID OCTYL ESTER]	6 (≈ 25.5 µM)	8 (≈ 34 µM)	16 (≈ 68 µM)	18 (≈ 76.5 µM)	12 (≈ 51 µM)
CCCCCOC(=O)c1ccncc1 [ISONICOTINIC ACID PENTYL ESTER]	14 (≈ 72.4 µM)	10 (≈ 51.7 µM)	20 (≈ 103 µM)	14 (≈ 72.4 µM)	20 (≈ 103 µM)
